Experimental data: ChEMBL document CHEMBL4190216, “Asymmetric 1,5-diarylpenta-1,4-dien-3-ones: Antiproliferative activity in prostate epithelial cell models and pharmacokinetic studies” (Eur J Med Chem, 2017)

Legend:
[1] = system: LNCaP; assay: Antiproliferative activity against human LNCAP cells assessed as decrease in cell viability after 3 days by WST assay; assay type: functional, cell-based; settings: 72 h
How it was run: (§1)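 Cells were seeded at 3,200 per well. PC-3 and LNCaP were grown in RPMI-1640 and DU-145 in EMEM, each with 10% FBS and 1% penicillin/streptomycin, at 37 °C and 5% CO2. Cells were exposed for 3 days to at least five concentrations, with DMSO as vehicle control. WST-1 reagent was then added for 3 h at 37 °C and absorbance read at 430 nm. IC50 came from linear inhibition, averaged over triplicates.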

[2] = system: PC-3; assay: Antiproliferative activity against human PC3 cells assessed as decrease in cell viability after 3 days by WST assay; assay type: functional, cell-based; settings: PC-3, 72 h; how it was run: as §1
[3] = system: PC-3; assay: Potency index, ratio of curcumin IC50 to test compound IC50 for human PC3 cells; assay type: functional
[4] = system: LNCaP; assay: Potency index, ratio of curcumin IC50 to test compound IC50 for human LNCAP cells; assay type: functional
[5] = system: DU-145; assay: Antiproliferative activity against human DU145 cells assessed as decrease in cell viability after 3 days by WST assay; assay type: functional, cell-based; settings: DU-145, 72 h; how it was run: as §1
[6] = system: DU-145; assay: Potency index, ratio of curcumin IC50 to test compound IC50 for human DU145 cells; assay type: functional
[7] = system: PWR-1E; assay: Antiproliferative activity against human PWR-1E cells expressing androgen receptor and PSA assessed as decrease in cell viability after 3 days by WST assay; assay type: functional, cell-based; settings: 72 h
How it was run: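 Non-malignant prostate epithelial PWR-1E (adenovirus 12/SV40-immortalized) was seeded at 5,000 per well. Cells were exposed for 3 days at 37 °C in a CO2 incubator to at least five concentrations, with DMSO as vehicle control. WST-1 reagent was then added for 3 h at 37 °C and absorbance read at 430 nm. IC50 came from linear inhibition, as the mean of triplicate determinations.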

[8] = system: PWR-1E; assay: Potency index, ratio of curcumin IC50 to test compound IC50 for human PWR-1E cells expressing androgen receptor and PSA; assay type: functional

SMILES	IC50 [1]	IC50 [2]	IC50 [5]	Ratio IC50 [3]	Ratio IC50 [4]	Ratio IC50 [6]	IC50 [7]	Ratio IC50 [8]
CCC(C)n1ccnc1/C=C/C(=O)/C=C/c1cc(OC)c(OC)c(OC)c1 (centres undefined)	660 nM	720 nM	670 nM	35	21	39		
CCC(C)n1ccnc1/C=C/C(=O)/C=C/c1ccc(OC)c(OC)c1 (centres undefined)	910 nM	1330 nM	850 nM	19	15	31		
CC(C)n1ccnc1/C=C/C(=O)/C=C/c1cnc(N2CCCC2)s1	4050 nM	6860 nM	3680 nM	4	3	7		
Cc1nc(-c2ccncc2)sc1/C=C/C(=O)/C=C/c1nccn1C(C)C	540 nM	800 nM	660 nM	32	25	40		
CC(C)Cn1ccnc1/C=C/C(=O)/C=C/c1nc2ccccc2n1CC(C)C	560 nM	200 nM	370 nM	127	24	71		
CCCn1c(/C=C/C(=O)/C=C/c2sc(C)nc2C(F)(F)F)nc2ccccc21	460 nM	550 nM	840 nM	46	30	31		
CC(C)n1ccnc1/C=C/C(=O)/C=C/c1cnc(N2CCCCC2)s1	2170 nM	3400 nM	2550 nM	8	6	10		
COc1cc(/C=C/C(=O)/C=C/c2ccccn2)cc(OC)c1OC	400 nM	840 nM	830 nM	30	34	32		
CC(C)CCn1ccnc1/C=C/C(=O)/C=C/c1nc2ccccc2n1CCC(C)C	930 nM	210 nM	770 nM	121	41	34		
COc1ccc(/C=C/C(=O)/C=C/c2ccccn2)cc1OC	1760 nM	1700 nM	2050 nM	15	8	13		
CC(C)n1ccnc1/C=C/C(=O)/C=C/c1cnc(N2CCOCC2)s1	1410 nM	2270 nM	1320 nM	11	10	20		
O=C(/C=C/c1ccccn1)/C=C/c1nccs1	450 nM	550 nM	1130 nM	46	30	23		
COc1cc(/C=C/C(=O)CC(=O)/C=C/c2ccc(O)c(OC)c2)ccc1O [CURCUMIN]							8850 nM	

More lines, main results first:

IC50 [1]	IC50 [2]	IC50 [5]	SMILES	Ratio IC50 [3]	Ratio IC50 [4]	Ratio IC50 [6]	IC50 [7]	Ratio IC50 [8]
340 nM	480 nM	780 nM	Cc1nc(C(F)(F)F)c(/C=C/C(=O)/C=C/c2nc3ccccc3n2C)s1	53	40	34		
300 nM	540 nM	630 nM	Cc1cccc(/C=C/C(=O)/C=C/c2ccccn2)n1	47	45	42		
370 nM	140 nM	280 nM	CCCC(C)n1ccnc1/C=C/C(=O)/C=C/c1nc2ccccc2n1C(C)CCC (centres undefined)	182	37	94	40 nM	221
310 nM	450 nM	700 nM	Cc1cc(/C=C/C(=O)/C=C/c2ccccn2)no1	57	44	38		
170 nM	390 nM	420 nM	CCC(C)n1ccnc1/C=C/C(=O)/C=C/c1nccs1 (centres undefined)	64	80	62	140 nM	63
240 nM	370 nM	750 nM	CCC(C)n1ccnc1/C=C/C(=O)/C=C/c1conc1C (centres undefined)	69	57	35		
400 nM	190 nM	310 nM	CCCCn1ccnc1/C=C/C(=O)/C=C/c1nc2ccccc2n1CCCC	134	34	85		
180 nM	560 nM	680 nM	Cn1c(/C=C/C(=O)/C=C/c2ccccn2)nc2ccccc21	45	76	39		
220 nM	310 nM	500 nM	Cn1cc(Br)c(/C=C/C(=O)/C=C/c2ccccn2)n1	82	62	53	100 nM	89
240 nM	300 nM	340 nM	CCC(C)n1ccnc1/C=C/C(=O)/C=C/c1ccccn1 (centres undefined)	85	57	77	170 nM	52
310 nM	330 nM	280 nM	CCC(C)n1ccnc1/C=C/C(=O)/C=C/c1nn(C)cc1Br (centres undefined)	76	44	94	140 nM	63
240 nM	310 nM	530 nM	CCC(C)n1ccnc1/C=C/C(=O)/C=C/c1cc(C)on1 (centres undefined)	82	57	50	110 nM	81
260 nM	180 nM	130 nM	CC(C)n1ccnc1/C=C/C(=O)/C=C/c1nc2ccccc2n1C(C)C	141	52	138	30 nM	293
260 nM	260 nM	290 nM	CCC(C)n1ccnc1/C=C/C(=O)/C=C/c1cccc(C)n1 (centres undefined)	98	52	90	130 nM	68
330 nM	240 nM	350 nM	CCC(C)n1ccnc1/C=C/C(=O)/C=C/c1nc2ccccc2n1C(C)CC (centres undefined)	106	41	75		
